Results from different studies.
Protocols differ between the studies behind these lines.
Cell line: NCI-H23
Observed: cell growth or viability

Structure (SMILES)	method	concentration	time	measurement	value
Cc1cccc(-n2ncc(Br)c(Br)c2=O)c1	resazurin		96 h	IC50	0.21 µM
COc1ccc(-c2ccc(-c3ccc(C(=N)N)nc3)s2)cc1	SRB			GI50	1.84 µM
COc1ccc(C(=O)/C=C/c2cccc3ccccc23)cc1S(N)(=O)=O	SRB		48 h	GI50	2.2 µM
O=C(/C=C/c1ccc2c(=O)n(CC3CCCCC3)cnc2c1)NO	SRB		48 h	IC50	2.29 µM
CCc1n(Cc2ccc3ccccc3n2)cc[n+]1Cc1ccc2ccccc2n1	SRB			TGI	8.66 µM
S=C([S][Au-][P+](CCCCCC[P+]([Au-][S]C(=S)n1cccn1)(c1ccccc1)c1ccccc1)(c1ccccc1)c1ccccc1)n1cccn1	SRB			GI50	4.76 µM
C[C@]12CC[C@@H]3c4ccc(O)cc4CC[C@H]3[C@@H]1CC[C@@H]2O	ATP luminescence		72 h	EC90	78.5 µM
CCCc1n(Cc2ccc3ccccc3n2)cc[n+]1Cc1ccc2ccccc2c1	SRB			TGI	10.6 µM
O=C1NCCc2[nH]c(-c3ccncc3)cc21				IC50	> 10 µM
COc1ccccc1/C=C/C(=O)c1ccc(OC)c(S(N)(=O)=O)c1	SRB		48 h	GI50	2.3 µM
COc1cccc(Oc2ccccc2NC(=O)CNC(=O)c2cccc3ccccc23)c1	SRB		48 h	GI50	0.741 µM
COc1ccc(C(=O)/C=C/c2cccc(Cl)c2Cl)cc1S(N)(=O)=O	SRB		48 h	GI50	3.8 µM
O=C(/C=C/c1ccc2ncn(CCCl)c(=O)c2c1)NO	SRB		48 h	IC50	3.2 µM
COc1ccc(C(=O)/C=C/c2ccc3ccccc3c2)cc1S(N)(=O)=O	SRB	10 µM		inhibition	124%
CCCc1n(Cc2ccc3ccccc3n2)cc[n+]1Cc1ccc2ccccc2n1	SRB			TGI	15 µM
COc1ccc(C(=O)/C=C/c2cc3c(cc2Br)OCO3)cc1S(N)(=O)=O	SRB		48 h	GI50	4.3 µM
c1ccc2cc(Cn3cc[n+](Cc4ccc5ccccc5c4)c3)ccc2c1	SRB			TGI	10.1 µM
